Reference: ChEMBL document CHEMBL4610112, “Novel Pyrrolopyridone Bromodomain and Extra-Terminal Motif (BET) Inhibitors Effective in Endocrine-Resistant ER+ Breast Cancer with Acquired Resistance to Fulvestrant and Palbociclib” (J Med Chem, 2020)

Legend:
[1] = Growth inhibition of human T47D:TDG cells harboring ESR1 D538G mutant measured after 5 days by Hoechst 33342 dye based imaging analysis; assay type: functional; details: 120 h
Outline: (§1)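 Cells seeded at 2000/well in their maintenance medium, treated once the next day with compound (0.1 nM–10 μM; 0.1% DMSO final). Day 5 Hoechst 33342 staining with imaging count. Survival normalized to DMSO (100%) and JQ1 3 μM (0%). IC50 given as mean ± SEM from at least two passages, each in triplicate.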

Cytochrome P450 3A4 = Cytochrome P450 3A4 (Homo sapiens, UniProt P08684); experiment: Inhibition of human CYP3A4; assay type: ADME
MCF7:TAM1 = experiment: Growth inhibition of tamoxifen-resistant human MCF7:TAM1 cells measured after 5 days by Hoechst 33342 dye based imaging analysis; assay type: functional, cell-based; details: MCF7:TAM1, 120 h; outline: as §1
[2] = biological target: SWI/SNF-related matrix-associated actin-dependent regulator of chromatin subfamily A member 4 (Homo sapiens, UniProt P51532); experiment: Binding affinity to human partial length SMARCA4 (A1448 to S1575 residues) expressed in bacterial expression system by BROMOscan assay
Outline: (§2)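 BROMOscan panel of 40 bromodomains. Kd for DNA-tagged bromodomains determined by competition against an immobilized proprietary reference ligand.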

Protein polybromo-1 = Protein polybromo-1 (Homo sapiens, UniProt Q86U86); experiment: Binding affinity to human partial length PBRM1 bromodomain 2 (S178 to E291 residues) expressed in bacterial expression system by BROMOscan assay; outline: as §2
T47D = experiment: Growth inhibition of tamoxifen-sensitive human T47D cells measured after 5 days by Hoechst 33342 dye based imaging analysis; assay type: functional, cell-based; details: 120 h; outline: as §1
[3] = Growth inhibition of tamoxifen-sensitive human MCF7:WS8 cells measured after 5 days by Hoechst 33342 dye based imaging analysis; assay type: functional; details: MCF7:WS8, 120 h; outline: as §1
[4] = biological target: Bromodomain-containing protein 7 (Homo sapiens, UniProt Q9NPI1); experiment: Binding affinity to human partial length BRD7 (L125 to R254 residues) expressed in mammalian expression system by BROMOscan assay; outline: as §2
Chain of Bromodomain-containing protein 7 (Q9NPI1 whole entry, the tested form may be a part): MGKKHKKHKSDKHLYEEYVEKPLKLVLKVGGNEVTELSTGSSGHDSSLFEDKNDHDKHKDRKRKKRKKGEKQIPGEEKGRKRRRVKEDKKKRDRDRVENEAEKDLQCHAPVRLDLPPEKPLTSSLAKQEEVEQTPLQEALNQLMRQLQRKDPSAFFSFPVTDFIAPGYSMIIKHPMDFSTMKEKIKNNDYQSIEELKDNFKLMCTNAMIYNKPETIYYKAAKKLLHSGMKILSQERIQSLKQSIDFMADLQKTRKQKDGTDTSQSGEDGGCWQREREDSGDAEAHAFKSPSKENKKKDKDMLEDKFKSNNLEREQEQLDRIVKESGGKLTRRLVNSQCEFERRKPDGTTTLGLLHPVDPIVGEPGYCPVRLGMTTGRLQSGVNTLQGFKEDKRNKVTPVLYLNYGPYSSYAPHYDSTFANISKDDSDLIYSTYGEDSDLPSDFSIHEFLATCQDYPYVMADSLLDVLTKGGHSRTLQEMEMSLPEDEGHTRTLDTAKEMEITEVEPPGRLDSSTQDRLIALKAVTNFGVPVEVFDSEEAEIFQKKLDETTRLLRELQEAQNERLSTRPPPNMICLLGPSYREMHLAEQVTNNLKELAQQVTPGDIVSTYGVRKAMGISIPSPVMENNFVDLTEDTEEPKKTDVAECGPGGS

[5] = Growth inhibition of fulvestrant-resistant human MCF7:CFR 3D spheroid cells at 100 nM supplemented with fresh medium containing compound every 2 to 3 days for 9 days by celltitre-glo assay relative to control; assay type: functional
Outline: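 MCF-7:CFR cells seeded at 1000 cells/well in ultralow-attachment round-bottom plates and grown 24 h untreated as spheroids. Half the medium then replaced with 2× treatment medium, repeated every 2–3 days. Viability read by CellTiter-Glo 3D luminescence at day 9 and normalized to blank (medium plus reagent).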

[6] = biological target: Transcription intermediary factor 1-alpha (Homo sapiens, UniProt O15164); experiment: Binding affinity to human partial length TRIM24 phd bromodomain (P790 to P977 residues) expressed in bacterial expression system by BROMOscan assay; outline: as §2
Chain of Transcription intermediary factor 1-alpha (O15164 whole entry, the tested form may be a part): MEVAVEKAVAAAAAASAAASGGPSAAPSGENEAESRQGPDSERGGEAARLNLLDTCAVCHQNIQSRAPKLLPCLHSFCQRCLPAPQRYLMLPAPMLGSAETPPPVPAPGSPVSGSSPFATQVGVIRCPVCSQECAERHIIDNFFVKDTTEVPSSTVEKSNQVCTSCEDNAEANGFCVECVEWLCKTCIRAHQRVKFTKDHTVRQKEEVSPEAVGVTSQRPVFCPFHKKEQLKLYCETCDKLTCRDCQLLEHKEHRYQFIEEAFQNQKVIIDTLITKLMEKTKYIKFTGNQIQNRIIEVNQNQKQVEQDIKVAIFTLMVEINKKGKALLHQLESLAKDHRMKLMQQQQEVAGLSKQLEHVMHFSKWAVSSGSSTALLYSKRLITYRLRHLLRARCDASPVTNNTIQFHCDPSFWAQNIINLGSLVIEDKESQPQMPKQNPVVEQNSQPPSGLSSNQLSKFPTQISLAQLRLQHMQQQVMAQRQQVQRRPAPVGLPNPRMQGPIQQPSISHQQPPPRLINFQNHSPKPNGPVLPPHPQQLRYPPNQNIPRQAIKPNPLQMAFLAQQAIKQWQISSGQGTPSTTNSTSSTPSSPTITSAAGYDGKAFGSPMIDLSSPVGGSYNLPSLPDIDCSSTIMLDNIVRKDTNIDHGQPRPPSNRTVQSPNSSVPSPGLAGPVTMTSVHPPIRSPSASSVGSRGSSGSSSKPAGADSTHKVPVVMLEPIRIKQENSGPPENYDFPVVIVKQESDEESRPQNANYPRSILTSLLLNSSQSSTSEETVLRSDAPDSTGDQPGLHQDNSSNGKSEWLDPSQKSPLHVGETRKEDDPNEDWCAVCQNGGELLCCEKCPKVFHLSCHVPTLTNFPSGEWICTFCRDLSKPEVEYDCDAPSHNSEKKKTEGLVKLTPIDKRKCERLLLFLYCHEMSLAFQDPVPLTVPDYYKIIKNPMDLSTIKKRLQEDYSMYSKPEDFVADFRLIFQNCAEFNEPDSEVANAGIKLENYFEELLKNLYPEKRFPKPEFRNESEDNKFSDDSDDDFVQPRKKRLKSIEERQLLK

[7] = biological target: ATPase family AAA domain-containing protein 2B (Homo sapiens, UniProt Q9ULI0); experiment: Binding affinity to human partial length ATAD2B (Q955 to R1082 residues) expressed in bacterial expression system by BROMOscan assay; outline: as §2
[8] = biological target: SWI/SNF-related matrix-associated actin-dependent regulator of chromatin subfamily A member 2 (Homo sapiens, UniProt P51531); experiment: Binding affinity to human partial length SMARCA2 (S1377 to Q1486 residues) expressed in bacterial expression system by BROMOscan assay; outline: as §2
[9] = biological target: Histone acetyltransferase KAT2A (Homo sapiens, UniProt Q92830); experiment: Binding affinity to human partial length GCN5L2 (E726 to K837 residues) expressed in bacterial expression system by BROMOscan assay; outline: as §2
[10] = Growth inhibition of tamoxifen-resistant human MCF7:5C cells measured after 5 days by Hoechst 33342 dye based imaging analysis; assay type: functional; details: 120 h; outline: as §1
[11] = biological target: Bromodomain and WD repeat-containing protein 1 (Homo sapiens, UniProt Q9NSI6); experiment: Binding affinity to human partial length WDR9 bromodomain 2 (A1310 to E1430 residues) expressed in bacterial expression system by BROMOscan assay; outline: as §2
Chain of Bromodomain and WD repeat-containing protein 1 (Q9NSI6 whole entry, the tested form may be a part): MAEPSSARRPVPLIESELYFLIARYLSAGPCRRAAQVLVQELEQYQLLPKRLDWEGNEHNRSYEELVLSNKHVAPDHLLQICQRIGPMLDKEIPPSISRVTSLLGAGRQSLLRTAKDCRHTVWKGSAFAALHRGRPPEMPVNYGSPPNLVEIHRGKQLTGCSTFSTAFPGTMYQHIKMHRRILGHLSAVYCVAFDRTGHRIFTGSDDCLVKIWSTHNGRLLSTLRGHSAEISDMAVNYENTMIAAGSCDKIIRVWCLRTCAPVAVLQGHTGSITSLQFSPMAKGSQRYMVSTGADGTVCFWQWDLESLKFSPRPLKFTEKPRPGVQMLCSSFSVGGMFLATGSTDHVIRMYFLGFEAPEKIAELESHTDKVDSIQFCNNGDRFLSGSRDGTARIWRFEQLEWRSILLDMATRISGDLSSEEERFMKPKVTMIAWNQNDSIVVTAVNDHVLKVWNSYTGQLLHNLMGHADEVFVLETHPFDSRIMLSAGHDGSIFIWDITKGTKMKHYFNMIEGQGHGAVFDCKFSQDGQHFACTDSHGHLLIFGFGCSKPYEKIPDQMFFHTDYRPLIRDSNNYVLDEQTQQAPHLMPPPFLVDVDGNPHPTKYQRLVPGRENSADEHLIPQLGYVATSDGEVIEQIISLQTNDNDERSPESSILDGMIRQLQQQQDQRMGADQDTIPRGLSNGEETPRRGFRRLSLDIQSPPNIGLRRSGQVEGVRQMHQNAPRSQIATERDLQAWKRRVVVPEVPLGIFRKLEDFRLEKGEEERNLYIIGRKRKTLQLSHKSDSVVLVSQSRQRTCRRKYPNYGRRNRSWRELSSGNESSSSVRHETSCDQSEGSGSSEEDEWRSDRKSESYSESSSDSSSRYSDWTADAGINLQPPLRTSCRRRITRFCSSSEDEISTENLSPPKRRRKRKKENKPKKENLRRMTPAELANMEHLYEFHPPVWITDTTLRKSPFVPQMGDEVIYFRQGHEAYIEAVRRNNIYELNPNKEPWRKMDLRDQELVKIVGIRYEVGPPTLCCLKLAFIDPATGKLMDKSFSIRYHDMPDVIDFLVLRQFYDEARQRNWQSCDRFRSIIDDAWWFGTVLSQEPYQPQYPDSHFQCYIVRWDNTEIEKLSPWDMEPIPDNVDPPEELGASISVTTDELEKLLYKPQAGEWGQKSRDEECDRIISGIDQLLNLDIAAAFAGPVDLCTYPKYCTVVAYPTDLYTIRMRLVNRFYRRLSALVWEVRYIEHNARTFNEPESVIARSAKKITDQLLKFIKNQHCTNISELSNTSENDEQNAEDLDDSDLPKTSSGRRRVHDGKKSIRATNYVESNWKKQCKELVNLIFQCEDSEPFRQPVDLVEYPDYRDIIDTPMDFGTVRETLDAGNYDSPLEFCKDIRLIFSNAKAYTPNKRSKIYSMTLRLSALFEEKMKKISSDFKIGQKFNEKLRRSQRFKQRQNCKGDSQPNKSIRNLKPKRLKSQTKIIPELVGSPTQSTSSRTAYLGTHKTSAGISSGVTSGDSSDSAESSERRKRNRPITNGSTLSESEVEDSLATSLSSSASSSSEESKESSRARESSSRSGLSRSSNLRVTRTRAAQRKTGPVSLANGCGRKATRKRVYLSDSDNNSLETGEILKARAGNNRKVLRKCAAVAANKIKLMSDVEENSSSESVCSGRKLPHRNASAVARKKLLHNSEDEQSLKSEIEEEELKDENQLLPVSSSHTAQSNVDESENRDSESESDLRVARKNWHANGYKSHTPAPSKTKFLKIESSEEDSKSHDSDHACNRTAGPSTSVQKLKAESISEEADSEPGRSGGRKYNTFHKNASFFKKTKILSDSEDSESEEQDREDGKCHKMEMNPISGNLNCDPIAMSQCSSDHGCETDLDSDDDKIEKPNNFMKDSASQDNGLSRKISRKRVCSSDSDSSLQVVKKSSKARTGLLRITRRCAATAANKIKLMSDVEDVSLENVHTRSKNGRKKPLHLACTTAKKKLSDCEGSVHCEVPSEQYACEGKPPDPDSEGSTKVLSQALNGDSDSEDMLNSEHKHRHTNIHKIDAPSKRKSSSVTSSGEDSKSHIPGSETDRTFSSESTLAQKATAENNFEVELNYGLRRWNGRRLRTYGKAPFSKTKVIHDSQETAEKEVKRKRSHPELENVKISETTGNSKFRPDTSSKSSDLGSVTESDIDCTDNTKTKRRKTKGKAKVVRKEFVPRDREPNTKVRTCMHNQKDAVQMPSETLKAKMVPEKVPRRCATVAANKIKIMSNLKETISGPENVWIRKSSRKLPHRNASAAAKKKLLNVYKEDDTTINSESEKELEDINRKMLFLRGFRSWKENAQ

[12] = biological target: Bromodomain adjacent to zinc finger domain protein 2B (Homo sapiens, UniProt Q9UIF8); experiment: Binding affinity to human partial length BAZ2B (S2054 to S2168 residues) expressed in bacterial expression system by BROMOscan assay; outline: as §2
[13] = biological target: ATPase family AAA domain-containing protein 2 (Homo sapiens, UniProt Q6PL18); experiment: Binding affinity to human partial length ATAD2A (Q981 to R1108 residues) expressed in bacterial expression system by BROMOscan assay; outline: as §2
[14] = Growth inhibition of fulvestrant-resistant human MCF7:CFR cells measured after 5 days by Hoechst 33342 dye based imaging analysis; assay type: functional, cell-based; details: 120 h
Outline: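 MCF-7:CFR cells kept 2 days in phenol red-free RPMI 1640 with 10% charcoal–dextran FBS, then seeded at 2000 cells/well. Single treatment at 0.1 nM–10 μM (0.1% DMSO final) for 5 days. Nuclei stained with Hoechst 33342 and counted by imaging. Survival normalized to DMSO (100%) and JQ1 3 μM (0%). Mean ± SEM from at least two passages, triplicates in each.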

[15] = biological target: E3 ubiquitin-protein ligase TRIM33 (Homo sapiens, UniProt Q9UPN9); experiment: Binding affinity to human partial length TRIM33 phd bromodomain (D882 to A1087 residues) expressed in bacterial expression system by BROMOscan assay; outline: as §2
Chain of E3 ubiquitin-protein ligase TRIM33 (Q9UPN9 whole entry, the tested form may be a part): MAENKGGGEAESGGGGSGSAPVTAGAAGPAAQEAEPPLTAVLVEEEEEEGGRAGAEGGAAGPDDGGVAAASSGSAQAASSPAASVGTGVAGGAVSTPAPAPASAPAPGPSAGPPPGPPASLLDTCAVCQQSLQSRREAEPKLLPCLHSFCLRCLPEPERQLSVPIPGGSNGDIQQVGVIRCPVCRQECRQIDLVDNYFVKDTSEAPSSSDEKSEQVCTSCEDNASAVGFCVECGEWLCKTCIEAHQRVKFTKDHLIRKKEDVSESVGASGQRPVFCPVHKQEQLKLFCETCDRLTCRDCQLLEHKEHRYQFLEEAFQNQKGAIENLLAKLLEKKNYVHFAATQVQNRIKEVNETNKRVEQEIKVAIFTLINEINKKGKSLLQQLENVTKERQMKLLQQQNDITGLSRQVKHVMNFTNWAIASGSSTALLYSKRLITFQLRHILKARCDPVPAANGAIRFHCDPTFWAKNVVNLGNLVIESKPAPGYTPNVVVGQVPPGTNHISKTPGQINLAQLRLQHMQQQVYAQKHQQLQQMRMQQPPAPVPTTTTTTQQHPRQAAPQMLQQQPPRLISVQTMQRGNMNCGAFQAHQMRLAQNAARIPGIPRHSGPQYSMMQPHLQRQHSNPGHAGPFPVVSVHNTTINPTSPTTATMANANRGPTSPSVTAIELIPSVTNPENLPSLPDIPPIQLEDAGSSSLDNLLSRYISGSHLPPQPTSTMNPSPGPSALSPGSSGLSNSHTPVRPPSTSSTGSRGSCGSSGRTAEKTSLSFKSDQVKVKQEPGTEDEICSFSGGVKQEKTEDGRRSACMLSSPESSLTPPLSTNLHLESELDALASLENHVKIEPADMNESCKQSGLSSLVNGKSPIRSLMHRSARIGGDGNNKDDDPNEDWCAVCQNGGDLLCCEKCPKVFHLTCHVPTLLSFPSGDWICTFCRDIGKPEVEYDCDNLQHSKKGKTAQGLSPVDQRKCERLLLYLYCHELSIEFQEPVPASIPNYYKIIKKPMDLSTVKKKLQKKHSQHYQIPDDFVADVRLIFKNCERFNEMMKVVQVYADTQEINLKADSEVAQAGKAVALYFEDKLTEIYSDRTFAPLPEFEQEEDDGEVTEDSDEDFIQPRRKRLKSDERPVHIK

[16] = biological target: Nucleosome-remodeling factor subunit BPTF (Homo sapiens, UniProt Q12830); experiment: Binding affinity to human partial length FALZ (S2791 to H2911 residues) expressed in bacterial expression system by BROMOscan assay; outline: as §2
[17] = Growth inhibition of tamoxifen and palbociclib-resistant human MCF7:CPR cells measured after 5 days by Hoechst 33342 dye based imaging analysis; assay type: functional; details: 120 h; outline: as §1
[18] = biological target: Bromodomain and PHD finger-containing protein 3 (Homo sapiens, UniProt Q9ULD4); experiment: Binding affinity to human partial length BRPF3 (E588 to G701 residues) expressed in bacterial expression system by BROMOscan assay; outline: as §2
[19] = biological target: Bromodomain-containing protein 8 (Homo sapiens, UniProt Q9H0E9); experiment: Binding affinity to human partial length BRD8 BD2 (D1095 to F1235 residues) expressed in mammalian expression system BROMOscan assay; outline: as §2
[20] = biological target: Histone acetyltransferase KAT2B (Homo sapiens, UniProt Q92831); experiment: Binding affinity to human partial length PCAF (G715 to D831 residues) expressed in bacterial expression system by BROMOscan assay; outline: as §2

CCS(=O)(=O)Nc1cc(-c2cn(C)c3c(=O)[nH]ccc23)cc2c1ccn2C(C)(c1ccccn1)c1ccccn1
IC50 ([1]; read-out: IC50): < 10 nM
IC50 ([1]; read-out: pIC50 (converted)): 6.31 nM
IC50 (Cytochrome P450 3A4): ≥ 10000 nM
IC50 (MCF7:TAM1; read-out: IC50): < 10 nM
IC50 (MCF7:TAM1; read-out: pIC50 (converted)): 3.16 nM
Kd [2]: > 10000 nM
Kd (Protein polybromo-1): > 10000 nM
IC50 (T47D; read-out: IC50): < 10 nM
IC50 (T47D; read-out: pIC50 (converted)): 3.16 nM
IC50 ([3]; read-out: IC50): < 10 nM
IC50 ([3]; read-out: pIC50 (converted)): 3.98 nM
Kd [4]: > 10000 nM
growth inhibition (GI) [5]: 100%
Kd [6]: > 10000 nM
Kd [7]: > 10000 nM
Kd [8]: > 10000 nM
Kd [9]: > 10000 nM
IC50 ([10]; read-out: IC50): < 10 nM
IC50 ([10]; read-out: pIC50 (converted)): 2 nM
Kd [11]: > 10000 nM
Kd [12]: > 10000 nM
Kd [13]: > 10000 nM
IC50 [14]: 0.9 nM
Kd [15]: > 10000 nM
Kd [16]: > 10000 nM
IC50 [17]: < 10 nM
Kd [18]: > 10000 nM
Kd [19]: > 10000 nM
Kd [20]: > 10000 nM
